# H69AR growth 86K – blocks growth of human H69AR lung tumor cells. viability, % at 10 µM. H69AR lung tumor viability, ATP luminescence, 72 h; hits give low values. 85,000 compounds, 6% hits;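 active means viability at or below 40%; inactive means viability above 40%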;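 further: multidrug resistant small cell line overexpressing MRP-1 efflux transporter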
# Lung fibro prol – blocks proliferation of human lung fibroblasts; LL 47 human lung fibroblast viability, ATP luminescence; hits give low values; viability, % at 10 µM; 85,000 compounds, 1.1% hits; AID 719;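 active means viability at or below 50% in the single dose screen; inactive means viability above 50%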;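 further: compound exposure lasted 72 h before the ATP readout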
#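 Times – overnight cell rest, 72 h compound treatment at 37 °C · Test system – human lung fibroblast line LL 47, low passage · Amount – 1,150 cells in each well · Controls – cell-only wells, no compound · Doses – 0.1% DMSO in all compound wells · Measured by – CellTiter-Glo luminescence · Buffer or medium – IMEM plus 15% FBS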
# HCT116 bCat-KO – beta-catenin-lacking colon tumor cell growth suppression. HCT116 beta-catenin knockout viability, CellTiter-Glo, 60 h; hits give low values. viability, % at 10 µM. 140,000 compounds, 1.5% hits. AID 818;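 active means viability at or under a set limit, the compound median less 4 SD, cut at about 6% in these data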
# PTEN del growth – suppresses growth of cells with PTEN deletion | HCT116 PTEN-null viability, CellTiter-Glo, 60 h; hits give low values | viability, % at 10 µM | 140,000 compounds, 1.2% hits;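 active means viability at or below a set limit, 4 SD under the median of all tested compounds, cut at about 3.7% in these data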;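 further: PTEN knockout HCT116 line with beta catenin targeted HCT116 as companion control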
# HUVEC inhibit – human endothelial cell proliferation inhibition; HUVEC proliferation, CellTiter-Glo luminescence, 72 h; hits give low values; viability, % at 10 µM (by protocol); 86,000 compounds, 1.1% hits; AID 648;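 active means viability at or below 30%; inactive means viability above 30%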
# Numbers stand for hits; . = inactive; / = no result shown. Many of the other results were omitted from the sample, so hits are more common in it than they were.
SMILES,H69AR growth 86K,Lung fibro prol,HCT116 bCat-KO,PTEN del growth,HUVEC inhibit
O=C(Nc1ccc(F)cc1)N(Cc1ccco1)Cc1cc2cc3c(cc2[nH]c1=O)OCO3,31,.,.,.,.
Cc1cc(C)c(C(CC(=O)c2cccs2)C(C#N)C#N)c(C)c1 (stereo not drawn),/,/,.,.,/
Cc1cccc(N2CCN(C(=O)C(Cc3ccccc3)n3cccc3)CC2)c1C (stereo not drawn),23,.,.,.,.
O=C(Nc1ccc2nc(-c3cccs3)[nH]c2c1)c1ccco1,.,.,.,.,.
Cc1ccc(CNC(=O)C2CCC(=O)N2CCc2ccccc2)cc1 (stereo not drawn),.,.,.,.,.
CCn1c(=O)c(C(=O)Nc2ccsc2C(=O)OC)c(O)c2ccccc21,/,/,4.7,.,/
COc1ccc(-n2c(C)cc(/C=N/Nc3nnc(C)n3N)c2C)cc1,/,/,.,.,/
CN(C)c1ccc2c(c1)OC(N)=C(C#N)C2c1cccc(F)c1 (stereo not drawn),25,.,.,.,.
CC(=O)c1sc(Nc2nc3ccc(F)cc3s2)nc1C,20.8,.,.,.,.
Cc1ccc2nc3sc(-c4nnc(-c5ccccc5[N+](=O)[O-])o4)c(N)c3cc2c1,/,/,.,.,/
Cc1[nH]nc(SCC(=O)Nc2ccc(C#N)cc2)c1[N+](=O)[O-],/,/,.,.,/
Cc1cc(N2CCN(C(=O)c3ccco3)CC2)n2nc(C)c(-c3ccccc3)c2n1,18,.,.,.,.
COc1cc(C(=O)N2c3ccccc3CC2C)cc(OC)c1OC (stereo not drawn),38,.,.,.,.
CC(=O)C1=C(C)Nc2ncnn2C1c1ccc(Cl)cc1Cl (stereo not drawn),.,.,.,.,.
CCOc1ccc(C(=O)Nc2c(C(N)=O)oc3ccccc23)cc1,.,.,.,.,.
CCCn1c(=NC(=O)c2ccc3c(c2)OCO3)c(C#N)cc2c(=O)n3cccc(C)c3nc21,38,.,/,/,.
COc1ccc(-c2cc(C(=O)N3CCN(c4ccccn4)CC3)c3ccccc3n2)cc1,16,.,.,.,.
Cc1ccc(C)c(N2CCN(C(=O)COc3cc(=O)n(C)c4ccccc34)CC2)c1,.,.,.,.,.
O=S(=O)(c1cc(-c2nnc(-c3ccc(Br)cc3)o2)ccc1Br)N1CCCCCC1,29,.,.,.,.
Cc1ccc(S(=O)(=O)N(c2nc(N(C)C)nc(N(C)C)n2)n2cnnc2)cc1,/,/,.,.,/
O=[N+]([O-])c1ccc(OCC(O)CN2CCN(c3ccccc3F)CC2)cc1 (stereo not drawn),/,/,.,.,/
O=C(NCc1ccccn1)c1cccc(NS(=O)(=O)c2ccccc2F)c1,/,/,.,.,/
Cc1cccc(C)c1NC(=O)CSc1nnc([C@@H]2CCCN2C(=O)OC(C)(C)C)o1,.,.,.,.,.
O=C(c1c(F)c(F)c(F)c(F)c1F)N(Cc1ccccc1)Cc1ccccc1,36,.,.,.,.
Cc1ncc(CCl)c2c1OC(C)(C)OC2,2.8,.,.,.,.
SMILES,H69AR growth 86K,Lung fibro prol,HCT116 bCat-KO,PTEN del growth,HUVEC inhibit
CCOC(=O)C1CCN(c2ncnc3c2[nH]c2cccc(OC)c23)CC1,22.9,.,.,.,.
Cc1cc(C)n(-c2nc3sc4c(c3c(=O)[nH]2)CCCC4)n1,27.8,.,4.7,2.6,.
COc1ccc2cc3c(N)nn(C(=O)Cc4ccccc4OC)c3nc2c1,.,.,.,.,28
COc1cc(C(=O)Nc2ccccc2-c2nnn(CC(N)=O)n2)cc(OC)c1OC,/,/,.,.,/
COc1ccc(-n2ncc3c(N4CCCCC4)ncnc32)cc1,39,.,.,.,.
CN(Cc1ccccc1)C(=O)CCSc1nc(-c2ccc3c(c2)OCO3)cc(C(F)(F)F)n1,.,.,.,.,.
Cc1nnc(NC(=O)c2ccc(S(=O)(=O)N3CCCCCC3)cc2)o1,.,.,.,.,.
CSc1nncc(=O)[nH]1,.,3.6,.,.,.
COc1ccc(N2C3=C(CC4=C2CC(C)(C)CC4=O)C(=O)CC(C)(C)C3)cc1,.,6.0,1.1,1.1,10.4
COc1ccccc1N1CCN(Cc2ccc(O)c3ncccc23)CC1,/,/,3.3,1.7,/
COCCCn1c(=N)c(C(=O)NCc2ccc3c(c2)OCO3)cc2c(=O)n3cccc(C)c3nc21,.,.,/,/,.
CCOc1cccc(C(=O)Nc2cccc(C(C)=O)c2)c1,/,/,.,.,/
N#Cc1cn(CC(=O)NCCc2c[nH]c3ccccc23)c2ccccc12,.,.,.,.,.
COc1ccc(-c2cc(-c3ccc(OC)cc3)c(C#N)c(SC)n2)cc1,.,.,.,.,.
CCCc1nnc(NC(=O)c2c(O)c3cccc4c3n(c2=O)CC4)s1,18.4,.,/,/,.
Cc1ccccc1NC(=O)CC1SC(=O)N(c2ccccc2)C1=O (stereo not drawn),.,.,.,.,.
CCN(CC)S(=O)(=O)c1ccc2[nH]cc(C(=O)NCCN3CCCCCC3)c(=O)c2c1,.,.,.,.,.
CCOc1ccccc1C(=O)Nc1ccc2nc(N3CCN(c4ncccn4)CC3)cc(C)c2c1,0.5,.,/,/,6.2
CC1CCC(NC(=O)C2CCC(CNS(=O)(=O)c3cccc4nsnc34)CC2)CC1 (stereo not drawn),17,.,.,.,.
Cc1ccccc1Nc1nc(-c2sc(NC(=O)c3ccc([N+](=O)[O-])cc3)nc2C)cs1,/,/,.,.,/
CCC(C)N=C1CC(C)(C)CC(=O)/C1=C(/O)Cc1ccccc1 (stereo not drawn),/,/,.,.,/
COc1ccc(CN=C(C)c2c(C(F)(F)F)[nH]n(-c3nc4ccccc4s3)c2=O)cc1,12.5,.,.,.,22.3
CC(C)Cn1c(CCCNC(=O)c2ccc(F)cc2)nc2ccccc21,.,.,.,.,.
Cc1cc(C)nc(Nc2n[nH]c(COc3cccc4ccccc34)n2)n1,38.2,.,.,.,.
O=C(/C(=N\Nc1ccccc1)Sc1nnnn1-c1ccccc1)c1ccccc1,/,/,.,.,/
SMILES,H69AR growth 86K,Lung fibro prol,HCT116 bCat-KO,PTEN del growth,HUVEC inhibit
C#CC[N+](C)(C)CCCCCCCCCC,/,/,.,.,/
CCOc1ccc2c(c1)C(=NNC(=O)c1ccncc1)c1cc(OCC)ccc1-2,/,/,3.7,2.4,/
CCOc1ccc(-c2nnc(Nc3ccc(OC)c(C(=O)N4CCCCC4)c3)c3ccccc23)cc1,/,/,.,.,/
Cc1cccc(-c2nnc(SCC#N)n2-c2cccc(Cl)c2)c1,.,.,.,.,.
Cc1cccc(C2(c3cccc(C)c3)CC2C(=O)Nc2ccc([N+](=O)[O-])cc2O)c1 (stereo not drawn),/,/,5.9,.,/
CC(NC(=O)C1(c2cccs2)CCOCC1)c1ccccc1 (stereo not drawn),/,/,.,.,/
COC(=O)c1ccc(C(=O)OC)c(NC(=O)CN2CCN(c3ccc(OC)cc3)CC2)c1,.,.,.,.,.
COc1ccc2c(c1)c(=O)oc1c(C)c3occ(C)c3cc12,34.6,.,/,/,.
O=C1CCCC(O)=C1C(C#Cc1ccccc1)C1=C(O)CCCC1=O,7.3,.,.,.,.
Cc1c(C#N)c2ccccc2n1CC(=O)NCCc1c[nH]c2ccccc12,37,.,.,.,.
COc1ccccc1-c1cc(-c2cc(Cl)ccc2O)n[nH]1,.,.,.,.,.
CCOC(=O)C1=C(O)/C(=C\c2ccc(CNS(=O)(=O)c3ccc(Br)cc3)o2)N=C1C,/,/,.,.,/
CCCCCCc1cc2cc(C(=O)NC)c(=N)oc2cc1O,/,/,.,.,/
CCC(C)(C)NC(=O)C(c1cccn1C)N(Cc1ccc(OC)cc1)C(=O)Cn1nnc2ccccc21 (stereo not drawn),.,.,.,.,.

# Source: PubChem BioAssay (SRMLSC)
